Values after ≈ are worked out from the molar mass of the structure shown. Active and inactive are the calls of the source. The rule behind the calls is not given here.
Columns and labels:
[1] = system: Escherichia coli; assay: Antimicrobial activity against Escherichia coli ATCC 25922 after 18 hrs by twofold serial microdilution method; assay type: functional, organism-based
[2] = Cytotoxicity against bovine MDBK cells assessed as cell viability after 48 to 96 hrs by MTT assay; assay type: cell-based, Bos taurus; conditions: cattle
[3] = system: Candida albicans; assay: Antimicrobial activity against Candida albicans ATCC 10231 after 24 hrs by twofold serial microdilution method; assay type: functional, organism-based
[4] = system: Human immunodeficiency virus 1; assay: Antiviral activity against HIV1 3B infected in human MT4 cells assessed as protection against virus-induced cytopathogenicity by MTT assay; assay type: functional, organism-based; conditions: Human immunodeficiency virus 1, 3B
[5] = system: Mammalian orthoreovirus 1; assay: Antiviral activity against Reovirus type-1 ATCC VR-214 infected in BHK cells assessed as protection against virus-induced cytopathogenicity after 3 to 4 days by MTT assay; assay type: functional, cell-based; conditions: Mammalian orthoreovirus 1, ATCC VR-214, BHK
In short: (§1)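 Cells seeded in 96-well plates (BHK 5x10^4, MDBK 3x10^4 cells/well), grown overnight to confluence, infected at m.o.i. 0.01 (BHK for Reo-1, MDBK for BVDV); serial compound dilutions in maintenance medium with 0.5% inactivated FBS added after 1 h; viability by MTT after 3–4 days at 37°C; EC50 for 50% protection by linear regression.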

[6] = system: Pseudomonas aeruginosa; assay: Antimicrobial activity against Pseudomonas aeruginosa ATCC 15442 after 18 hrs by twofold serial microdilution method; assay type: functional, organism-based
[7] = system: Yellow fever virus; assay: Antiviral activity against Yellow fever virus 17D infected in BHK cells assessed as protection against virus-induced cytopathogenicity after 3 to 4 days by MTT assay; assay type: functional, cell-based
[8] = Cytotoxicity against BHK cells assessed as cell viability after 48 to 96 hrs by MTT assay; assay type: cell-based, Mesocricetus auratus; conditions: hamster
[9] = system: Mycobacterium tuberculosis; assay: Antimycobacterial activity against drug-sensitive Mycobacterium tuberculosis Spec. 192; assay type: functional
In short: (§2)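 Classical test-tube successive-dilution method in Youmans' modification of Proskauer and Beck liquid medium with 10% bovine serum. Inoculum came from 14-day cultures. DMSO stock was 10 mg/mL, diluted geometrically in medium. Tubes were incubated at 37 °C. Concentrations tested were 3.1, 6.2, 12.5, 25, 50 and 100 µg/ml. MIC is the minimum concentration inhibiting growth relative to compound-free tubes.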

[10] = system: Vesicular stomatitis virus; assay: Antiviral activity against Vesicular stomatitis virus ATCC VR 1540 infected in African green monkey Vero 76 cells assessed as reduction of virus-plaque formation after 2 days by crystal violet staining; assay type: functional, organism-based; conditions: ATCC VR 1540, Vero, 48 h
[11] = Antiviral activity against Bovine viral diarrhea virus 1-NADL ATCC VR-534 infected in MDBK cells assessed as protection against virus-induced cytopathogenicity after 3 to 4 days by MTT assay; assay type: functional, cell-based; conditions: Bovine viral diarrhea virus isolates and strains, ATCC VR-534, MDBK; in short: as §1
[12] = system: Coxsackievirus B5; assay: Antiviral activity against Human coxsackievirus B5 ATCC VR-29 infected in African green monkey Vero 76 cells assessed as reduction of virus-plaque formation after 3 days by crystal violet staining; assay type: functional, organism-based; conditions: Enterovirus B, ATCC VR-29, Vero, 72 h
In short: (§3)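 Plaque reduction: Vero-76 at 2x10^5 cells/well grown to confluent monolayers, infected 2 h at 50–100 PFU/well; after removing unadsorbed virus, overlay of D-MEM, 1% inactivated FBS, 0.75% methylcellulose with or without serial compound dilutions; 3 days at 37°C, fixed and stained with crystal violet in 50% ethanol, plaques counted; EC50 by linear regression.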

[13] = system: Escherichia coli; assay: Antimicrobial activity against Escherichia coli ATCC 10538 after 18 hrs by twofold serial microdilution method; assay type: functional, organism-based
[14] = system: Candida albicans; assay: Antimicrobial activity against Candida albicans ATCC 90028 after 24 hrs by twofold serial microdilution method; assay type: functional, organism-based
[15] = system: Mycobacterium tuberculosis; assay: Antimycobacterial activity against Mycobacterium tuberculosis H37Rv ATCC 25618; assay type: functional; in short: as §2
[16] = system: Bordetella bronchiseptica; assay: Antimicrobial activity against Bordetella bronchiseptica ATCC 4617 after 18 hrs by twofold serial microdilution method; assay type: functional, organism-based
[17] = system: Poliovirus 1; assay: Antiviral activity against Poliovirus type 1 ATCC VR-1562 infected in African green monkey Vero 76 cells assessed as reduction of virus-plaque formation after 2 days by crystal violet staining; assay type: functional, organism-based; conditions: Enterovirus C, ATCC VR-1562, Vero, 48 h
[18] = system: Pseudomonas aeruginosa; assay: Antimicrobial activity against Pseudomonas aeruginosa ATCC 27863 after 18 hrs by twofold serial microdilution method; assay type: functional, organism-based
[19] = Cytotoxicity against human MT4 cells; assay type: cell-based
[20] = system: Pseudomonas aeruginosa; assay: Antimicrobial activity against Pseudomonas aeruginosa NCTC 6749 after 18 hrs by twofold serial microdilution method; assay type: functional, organism-based
[21] = system: Escherichia coli; assay: Antimicrobial activity against Escherichia coli NCTC 8196 after 18 hrs by twofold serial microdilution method; assay type: functional, organism-based
[22] = system: Vaccinia virus; assay: Antiviral activity against Human Vaccinia virus ATCC VR-1549 infected in African green monkey Vero 76 cells assessed as reduction of virus-plaque formation after 3 days by crystal violet staining; assay type: functional, organism-based; conditions: Orthopoxvirus vaccinia, ATCC VR-1549, Vero, 72 h
[23] = system: Human alphaherpesvirus 1; assay: Antiviral activity against Human herpesvirus 1 KOS ATCC VR-1493 infected in African green monkey Vero 76 cells assessed as reduction of virus-plaque formation after 3 days by crystal violet staining; assay type: functional, organism-based; conditions: Human alphaherpesvirus 1, KOS ATCC VR1493, Vero, 72 h; in short: as §3
[24] = system: Candida parapsilosis; assay: Antimicrobial activity against Candida parapsilosis ATCC 22019 after 24 hrs by twofold serial microdilution method; assay type: functional, organism-based
[25] = Cytotoxicity against African green monkey Vero 76 cells assessed as cell viability after 48 to 96 hrs by crystal violet staining; assay type: cell-based; conditions: chlorocebus sabaeus

| Structure (SMILES) | Activity [1] | CC50 [2] [µM] | Activity [3] | EC50 [4] [µM] | EC50 [5] [µM] | Activity [6] | EC50 [7] [µM] | CC50 [8] [µM] | MIC [9] [µg/mL] | EC50 [10] [µM] | EC50 [11] [µM] | EC50 [12] [µM] | Activity [13] | Activity [14] | MIC [15] [µg/mL] | Activity [16] | EC50 [17] [µM] | Activity [18] | CC50 [19] [µM] | Activity [20] | further results |
| --- | --- | --- | --- | --- | --- | --- | --- | --- | --- | --- | --- | --- | --- | --- | --- | --- | --- | --- | --- | --- | --- |
| CCCCc1ccc(NC(=S)Nc2cccc(C(F)(F)F)c2)c(C)c1 | inactive | 10 | inactive | > 43 | > 9 | inactive | > 9 | 9 | 100 (≈ 273 µM) | > 18 | > 10 | > 18 | inactive | inactive | 50 (≈ 136 µM) | inactive | > 18 | inactive | 43 | inactive | Activity [21]: inactive; EC50 [22]: > 18 µM; EC50 [23]: > 18 µM; Activity [24]: inactive; CC50 [25]: 18 µM |
| FC(F)(F)c1cccc(NC(=S)NC2CCCCC2)c1 | inactive | 48 | inactive | > 45 | > 14 | inactive | > 14 | 14 | > 100 | > 60 | > 48 | > 60 | inactive | inactive | > 100 | inactive | > 60 | inactive | 45 | inactive | Activity [21]: inactive; EC50 [22]: > 60 µM; EC50 [23]: > 60 µM; Activity [24]: inactive; CC50 [25]: 60 µM |

From ChEMBL document CHEMBL3616436, “Synthesis, cytotoxicity and antimicrobial activity of thiourea derivatives incorporating 3-(trifluoromethyl)phenyl moiety” (Eur J Med Chem, 2015)
